For experiment [1], the system named is Pseudomonas aeruginosa. In words: Antimicrobial activity against Pseudomonas aeruginosa 50071 after 24 to 48 hrs by serial dilution method. Type of experiment: functional. An outline of the steps: (§1)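 Compounds from 1 mg/mL stock, 2 and 20 μL aliquots, serially diluted 1:1 in 0.15 mL medium in microtiter plates. Shaken at 160 rpm, 30 °C, 24−48 h. MIC is the lowest concentration preventing visible growth.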

Experiment [2] deals with Nocardia sp. Put plainly: Antimicrobial activity against Nocardia sp. 43069 after 24 to 48 hrs by serial dilution method. Type of experiment: functional. An outline of the steps:
as §1

The subject of experiment [3] is Staphylococcus aureus. In words: Antimicrobial activity against Staphylococcus aureus 346 after 24 to 48 hrs by serial dilution method. It counts as functional. A digest of the protocol: as §1
The subject of experiment [4] is Mycolicibacterium diernhoferi. Put plainly: Antimicrobial activity against Mycobacterium diernhoferi 43542 after 24 to 48 hrs by serial dilution method. It counts as functional. An outline of the steps:
as §1

In experiment [5] the test system is Paenibacillus polymyxa. In words: Antimicrobial activity against Paenibacillus polymyxa 36 after 24 to 48 hrs by serial dilution method. It counts as functional. A digest of the protocol:
as §1

Experiment [6] deals with Escherichia coli. Put plainly: Antimicrobial activity against Escherichia coli 1116 after 24 to 48 hrs by serial dilution method. It counts as functional. A digest of the protocol: as §1
Experiment [7] deals with Chromobacterium violaceum. In words: Antimicrobial activity against Chromobacterium violaceum 30191 after 24 to 48 hrs by serial dilution method. Type of experiment: functional. An outline of the steps:
as §1

In experiment [8] the test system is Trichosporon oleaginosus. Put plainly: Antimicrobial activity against Trichosporon oleaginosus 11815 after 24 to 48 hrs by serial dilution method. Type of experiment: functional. The note with it: Cutaneotrichosporon oleaginosum. A digest of the protocol: (§2)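 Yeasts and filamentous fungi tested in MYC medium (1.0% glucose, 1.0% phytone peptone, 50 mM HEPES, pH 7.0). Aliquots of 2 and 20 μL from 1 mg/mL stock, 1:1 serial dilution in 0.15 mL medium in microtiter plates. Incubated at 30 °C with shaking at 160 rpm for 24−48 h. MIC read as the lowest concentration with no visible growth.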

In experiment [9] the test system is Mucor hiemalis. In words: Antimicrobial activity against Mucor hiemalis 2656 after 24 to 48 hrs by serial dilution method. It counts as functional. A digest of the protocol:
as §2

In experiment [10] the test system is L929. Put plainly: Cytotoxicity against mouse L929 cells by MTT assay. Type of experiment: functional, cell-based. An outline of the steps: (§3)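 MTT assay in 96-well plates, giving IC50. Media: DMEM for KB-3-1, A431, A549 and L929; F12K for PC-3; RPMI for MCF-7; EBM-2 for HUVEC; McCoy's for SKOV-3. All media had 10% FBS, and cells were kept at 37 °C under 10% CO2. Methanol served as negative control and epothilone A as positive control.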
In general terms: Tetrazolium dyes change colour on reduction, which living cells bring about.

A short description of experiment [11]: Cytotoxicity against human PC3 cells by MTT assay. Conditions: PC-3. Type of experiment: functional, cell-based. An outline of the steps: as §3
Experiment [12] can be described thus: Cytotoxicity against human KB3-1 cells by MTT assay. The note with it: KB 3-1. Type of experiment: functional, cell-based. A digest of the protocol:
as §3

Experiment [13] has as its system MCF7. Put plainly: Cytotoxicity against human MCF7 cells by MTT assay. It counts as functional, cell-based. An outline of the steps:
as §3

Experiment [14] deals with A549. Put plainly: Cytotoxicity against human A549 cells by MTT assay. It counts as functional, cell-based. An outline of the steps:
as §3

Experiment [15] is described as follows: Cytotoxicity against human SKOV3 cells by MTT assay. Type of experiment: functional, cell-based. The note with it: SK-OV-3. A digest of the protocol: as §3
Experiment [16] relates to Saccharomyces cerevisiae. Put plainly: Antimicrobial activity against Saccharomyces cerevisiae 70449 after 24 to 48 hrs by serial dilution method. It counts as functional. A digest of the protocol: as §2
Experiment [17] has as its system Candida albicans. In words: Antimicrobial activity against Candida albicans 1665 after 24 to 48 hrs by serial dilution method. Type of experiment: functional. A digest of the protocol: as §2
Experiment [18] has as its system Wickerhamomyces anomalus. In words: Antimicrobial activity against Wickerhamomyces anomalus 6766 after 24 to 48 hrs by serial dilution method. Type of experiment: functional. An outline of the steps:
as §2

Experiment [19] deals with HUVEC. In words: Cytotoxicity against HUVEC cells by MTT assay. It counts as functional, cell-based. The note with it: Homo sapiens. A digest of the protocol: as §3
Experiment [20] has as its system A-431. Put plainly: Cytotoxicity against human A431 cells by MTT assay. It counts as functional, cell-based. A digest of the protocol:
as §3

pIC50: −log10 of the molar value. ≈ marks a conversion by molar mass, not a printed value.

The record followed here is ChEMBL document CHEMBL3352732, “Nannozinones and sorazinones, unprecedented pyrazinones from myxobacteria” (J Nat Prod, 2014).

The MIC is the smallest concentration in the dilution series that meets the test's criterion for growth inhibition. Lower therefore signals a more susceptible organism. One may read the pIC50 as the negative decadic logarithm of the IC50, by convention in mol/L. A high value points to a low IC50.

In experiment [1], GENTAMICIN displayed an MIC of 42 µg/mL.
In the case of `CN(C)[C@@H]1C(O)=C(C(N)=O)C(=O)[C@@]2(O)C(O)=C3C(=O)c4c(O)cccc4[C@@](C)(O)[C@H]3[C@H](O)[C@@H]12.Cl` [OXYTETRACYCLINE HYDROCHLORIDE], the MIC in experiment [2] amounted to 0.52 µg/mL; in experiment [3], 0.52 µg/mL; in [4], 0.52 µg/mL; in [5] it was 6.7 µg/mL; in experiment [6] it was 0.42 µg/mL; in experiment [7] it was 1 µg/mL.
In the case of `Cc1ccn2c(=O)c3cccn3c(=O)c12`, the MIC in experiment [8] is more than 66.6 µg/mL; in [9], more than 66.6 µg/mL; in experiment [2], 16.6 µg/mL (≈ 82.9 µM); in experiment [3], more than 66.6 µg/mL; in experiment [4], more than 66.6 µg/mL; in experiment [5], more than 66.6 µg/mL. The minimum inhibitory concentration (MIC) in experiment [6] is more than 66.6 µg/mL; in experiment [7], more than 66.6 µg/mL; in experiment [1] it was more than 66.6 µg/mL; in [16], more than 66.6 µg/mL; in experiment [17] it was more than 66.6 µg/mL; in experiment [18] (Hansenula anomala), 66.6 µg/mL (≈ 333 µM). Moreover, the negative logarithm of the IC50 (pIC50) in experiment [10], in experiment [11], in experiment [12], in [13], in [14] and in experiment [15] was less than 4.30 throughout.
On to `COC(=O)c1c[nH]c2ccccc12`, for which the MIC in experiment [8] was more than 66.6 µg/mL; in experiment [9] it was more than 66.6 µg/mL; in [2], 33.3 µg/mL (≈ 190 µM); in experiment [3], more than 66.6 µg/mL; in [4] it was more than 66.6 µg/mL; in [5], more than 66.6 µg/mL. Besides, the MIC in experiment [6], in [7], in experiment [1], in experiment [16], in [17] and in experiment [18] (Hansenula anomala) was more than 66.6 µg/mL throughout. Moreover, the negative logarithm of the IC50 (pIC50) in experiment [10], in experiment [11], in experiment [12], in [13], in experiment [14] and in experiment [15] was less than 4.25 in each case.
Turning to `C/C(=C\c1csc(C)n1)[C@@H]1C[C@@H]2O[C@@H]2CCC[C@H](C)[C@H](O)[C@@H](C)C(=O)C(C)(C)[C@@H](O)CC(=O)O1` [EPOTHILONE A], the negative logarithm of the IC50 (pIC50) in experiment [10] is 8.11; in [11], 8.62; in experiment [12] it was 8.02; in experiment [13] it was 8.66; in experiment [15], 8.89.
Turning to `Cc1nc(Cc2ccccc2)c(O)nc1Cc1ccccc1`, the minimal inhibitory concentration (MIC) in experiment [8] was more than 66.6 µg/mL; in [9] it was more than 66.6 µg/mL; in experiment [2], 67 µg/mL (≈ 231 µM); in experiment [3] it was more than 66.6 µg/mL; in experiment [4], more than 66.6 µg/mL; in experiment [5], more than 66.6 µg/mL. Also, the MIC in [6], in experiment [7], in experiment [1], in experiment [16], in experiment [17] and in experiment [18] (Hansenula anomala) was more than 66.6 µg/mL throughout. The negative logarithm of the IC50 (pIC50) in experiment [10], in experiment [11], in experiment [12], in [13], in experiment [14] and in experiment [15] was less than 4.46 each time.
As for `COC(=O)[C@H](CCCCN(O)C(=O)/C=C/c1ccccc1)NC(=O)CC(O)(CC(=O)N[C@@H](CCCCN(O)C(=O)/C=C/c1ccccc1)C(=O)OC)C(=O)O`, the minimal inhibitory concentration (MIC) is 66.6 µg/mL (≈ 86.6 µM) in [8]; more than 66.6 µg/mL in experiment [9]; more than 66.6 µg/mL in [2]; more than 66.6 µg/mL in [3]; more than 66.6 µg/mL in experiment [4]; more than 66.6 µg/mL in experiment [5]. Further, the MIC in [6] was more than 66.6 µg/mL; in [7] it was more than 66.6 µg/mL; in [1] it was more than 66.6 µg/mL; in experiment [16], more than 66.6 µg/mL; in experiment [17], 33.3 µg/mL (≈ 43.3 µM); in [18] (Hansenula anomala) it was more than 66.6 µg/mL. The negative logarithm of the IC50 (pIC50) in experiment [10] was 5.74; in [19], 7.30; in [20], 7.00; in [11], 6.72; in [12], 7.30; in experiment [13], 6.66. For the same compound, the results for the pIC50 in experiment [14] and in experiment [15] were 6.92 and 5.71, respectively.
Consider NYSTATIN, for which the minimum inhibitory concentration (MIC) in experiment [8] came out at 4.2 µg/mL; in [9], 2.1 µg/mL; in [16], 16.6 µg/mL; in experiment [17] it was 8.3 µg/mL; in [18], 16.6 µg/mL.
For `O=c1cnc(CCc2ccccc2)c2n1CCC2`, the MIC came to 66.6 µg/mL (≈ 277 µM) in experiment [8]; 33.3 µg/mL (≈ 139 µM) in [9]; 66.6 µg/mL (≈ 277 µM) in experiment [2]; 66.6 µg/mL (≈ 277 µM) in [3]; 33.3 µg/mL (≈ 139 µM) in experiment [4]; 66.6 µg/mL (≈ 277 µM) in [5]. The MIC was 66.6 µg/mL (≈ 277 µM) in experiment [6]; 66.6 µg/mL (≈ 277 µM) in experiment [7]; 66.6 µg/mL (≈ 277 µM) in [1]; 66.6 µg/mL (≈ 277 µM) in [16]; 33.3 µg/mL (≈ 139 µM) in [17]; more than 66.6 µg/mL in experiment [18] (Hansenula anomala). For the same compound, the pIC50 in experiment [10], in [19], in [20], in experiment [11], in experiment [12] and in experiment [13] was less than 4.38 throughout. The pIC50 in [14] and in experiment [15] was less than 4.38 throughout.
As to `CC(=O)c1c(Cc2ccccc2)[nH]c(=O)c2cccn12`, the MIC is more than 66.6 µg/mL in experiment [8]; more than 66.6 µg/mL in experiment [9]; 66.6 µg/mL (≈ 250 µM) in experiment [2]; more than 66.6 µg/mL in experiment [3]; more than 66.6 µg/mL in experiment [4]; more than 66.6 µg/mL in experiment [5]. Moreover, the MIC in [6], in [7], in experiment [1], in experiment [16], in experiment [17] and in experiment [18] (Hansenula anomala) was more than 66.6 µg/mL throughout. Moreover, the pIC50 in [10] was less than 4.42; in experiment [19] it was 4.81; in experiment [20], 5.07; in experiment [11], 4.77; in experiment [12], 5.28; in experiment [13] it was 4.85. Moreover, the results for the pIC50 in experiment [14] and in experiment [15] were 5.06 and 5.62, respectively.
